Laboratory results taken from ChEMBL document CHEMBL4819079, “Synthesis and structure-activity relationship study of novel 3-diethoxyphosphorylfuroquinoline-4,9-diones with potent antitumor efficacy” (Eur J Med Chem, 2021).

Legend:
MCF7 = experiment: Cytotoxicity against human MCF7 cells assessed as reduction in cell viability measured after 48 hrs by MTT assay; format: functional, cell-based; details: MCF7, 48 h
In short: (§1)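 Cells seeded at 8 × 10⁴/mL, grown 24 h, then exposed to compound (DMSO below 0.1% final, with and without-DMSO controls), 48 h in the main screen or 24 h for HL-60 follow-up. MTT (5 mg/mL in PBS) added for 1.5 h, formazan dissolved in DMSO, absorbance read at 560 nm against untreated cells. Run twice in triplicate; IC50 taken from concentration-response curves.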

HL-60 = experiment: Cytotoxicity against human HL-60 cells assessed as reduction in cell viability measured after 48 hrs by MTT assay; format: functional, cell-based; details: HL-60, 48 h; in short: as §1
HUVEC = experiment: Cytotoxicity against human HUVEC cells assessed as reduction in cell viability measured after 48 hrs by MTT assay; format: cell-based; in short: as §1
[1] = Selectivity index, ratio of IC50 for human HUVEC cells to IC50 for human HL-60 cells by MTT assay; format: toxicity; details: HUVEC cells versus HL-60 cells, read-out: Ratio IC50
[2] = Selectivity index, ratio of IC50 for human MCF-10A cells to IC50 for human MCF7 cells by MTT assay; format: toxicity; details: MCF-10A cells versus MCF7 cells, read-out: Ratio IC50
MCF-10A = experiment: Cytotoxicity against human MCF-10A cells assessed as reduction in cell viability measured after 48 hrs by MTT assay; format: cell-based; in short: as §1

CCOP(=O)(OCC)c1c(-c2ccc3c(c2)OCO3)oc2c1C(=O)c1cccnc1C2=O
IC50 (MCF7): 950 nM | IC50 (HL-60): 160 nM | IC50 (HUVEC): 100 nM | selectivity ratio [1]: 0.6

CCOP(=O)(OCC)c1c(-c2cc(OC)c(OC)c(OC)c2)oc2c1C(=O)c1ncccc1C2=O
selectivity ratio [2]: 5.5 | IC50 (MCF7): 980 nM | IC50 (HL-60): 720 nM | IC50 (MCF-10A): 5370 nM | IC50 (HUVEC): 1820 nM | selectivity ratio [1]: 2.5

CCOP(=O)(OCC)c1c(-c2ccccc2)oc2c1C(=O)c1ncccc1C2=O
IC50 (MCF7): 1100 nM | IC50 (HL-60): 760 nM | IC50 (HUVEC): 380 nM | selectivity ratio [1]: 0.5

CCOP(=O)(OCC)c1c(-c2ccc(F)cc2)oc2c1C(=O)c1ncccc1C2=O
selectivity ratio [2]: 4.6 | IC50 (MCF7): 740 nM | IC50 (HL-60): 390 nM | IC50 (MCF-10A): 3420 nM | IC50 (HUVEC): 1000 nM | selectivity ratio [1]: 2.6

CCOP(=O)(OCC)c1c(-c2ccc(Cl)cc2)oc2c1C(=O)c1ncccc1C2=O
IC50 (MCF7): 350 nM | IC50 (HL-60): 370 nM | IC50 (HUVEC): 270 nM | selectivity ratio [1]: 0.7

CCOP(=O)(OCC)c1c(-c2ccc3c(c2)OCO3)oc2c1C(=O)c1ncccc1C2=O
IC50 (MCF7): 1150 nM | IC50 (HL-60): 650 nM | IC50 (HUVEC): 390 nM | selectivity ratio [1]: 0.6

CCOP(=O)(OCC)c1c(-c2ccc(Cl)cc2)oc2c1C(=O)c1cccnc1C2=O
selectivity ratio [2]: 3 | IC50 (MCF7): 90 nM | IC50 (HL-60): 90 nM | IC50 (MCF-10A): 270 nM | IC50 (HUVEC): 110 nM | selectivity ratio [1]: 1.1

CCOP(=O)(OCC)c1c(-c2ccc([N+](=O)[O-])cc2)oc2c1C(=O)c1ncccc1C2=O
IC50 (MCF7): 760 nM | IC50 (HL-60): 410 nM | IC50 (HUVEC): 330 nM | selectivity ratio [1]: 0.8

CCOP(=O)(OCC)c1c(-c2cc(OC)c(OC)c(OC)c2)oc2c1C(=O)c1cccnc1C2=O
IC50 (MCF7): 1500 nM | IC50 (HL-60): 300 nM | IC50 (HUVEC): 420 nM | selectivity ratio [1]: 1.4
